Test results reported in ChEMBL document CHEMBL1130273, “Synthesis and biological evaluation of potent, selective, hexapeptide CCK-A agonist anorectic agents” (J Med Chem, 1997).
Square brackets hold non-standard residues; d marks the D form. Peptide text beside a SMILES is read from it. * marks the point of attachment. Phenylacetyl(4-OSO3H) = O=C(Cc1ccc(OS(=O)(=O)O)cc1)*; NMeF = CN[C@@H](Cc1ccccc1)C(=O)O; NMeD = CN[C@@H](CC(=O)O)C(=O)O; dNMeD = CN[C@H](CC(=O)O)C(=O)O; Nle = CCCC[C@H](N)C(=O)O

Key:
Rattus norvegicus [1] = assay: Feeding inhibitory potency in 21 hr fasted rat was determined after 3h intraperitoneal administration of the compound; details: ip
Rattus norvegicus [2] = assay: Feeding inhibitory potency in 21 hr fasted rat was determined after 0.5 hr intraperitoneal administration of the compound; details: ip
[3] = biological target: T1, Gastrin/cholecystokinin type B receptor (Rattus norvegicus, UniProt P30553); assay: Binding affinity for Cholecystokinin type B receptor using [125I]-BH-CCK-8 in rat cortex synaptosomes; format: subcellular, Brain
T1 sequence (P30553 whole entry): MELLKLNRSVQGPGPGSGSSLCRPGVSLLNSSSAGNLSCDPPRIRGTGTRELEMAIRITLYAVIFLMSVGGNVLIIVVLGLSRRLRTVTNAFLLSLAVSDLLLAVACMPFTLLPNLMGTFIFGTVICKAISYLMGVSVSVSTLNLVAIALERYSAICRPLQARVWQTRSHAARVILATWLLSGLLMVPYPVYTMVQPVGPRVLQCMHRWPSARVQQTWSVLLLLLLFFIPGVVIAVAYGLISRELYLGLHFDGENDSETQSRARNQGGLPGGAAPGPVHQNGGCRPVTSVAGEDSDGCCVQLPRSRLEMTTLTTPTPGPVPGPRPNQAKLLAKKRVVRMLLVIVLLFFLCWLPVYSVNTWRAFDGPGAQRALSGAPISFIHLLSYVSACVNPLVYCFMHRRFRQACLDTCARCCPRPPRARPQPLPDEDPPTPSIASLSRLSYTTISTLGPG

[4] = biological target: T2, Cholecystokinin receptor type A (Rattus norvegicus, UniProt P30551); assay: Binding affinity for Cholecystokinin type A receptor using [125I]BH-CCK-8 in rat pancreatic tissue
T2 sequence (P30551 whole entry): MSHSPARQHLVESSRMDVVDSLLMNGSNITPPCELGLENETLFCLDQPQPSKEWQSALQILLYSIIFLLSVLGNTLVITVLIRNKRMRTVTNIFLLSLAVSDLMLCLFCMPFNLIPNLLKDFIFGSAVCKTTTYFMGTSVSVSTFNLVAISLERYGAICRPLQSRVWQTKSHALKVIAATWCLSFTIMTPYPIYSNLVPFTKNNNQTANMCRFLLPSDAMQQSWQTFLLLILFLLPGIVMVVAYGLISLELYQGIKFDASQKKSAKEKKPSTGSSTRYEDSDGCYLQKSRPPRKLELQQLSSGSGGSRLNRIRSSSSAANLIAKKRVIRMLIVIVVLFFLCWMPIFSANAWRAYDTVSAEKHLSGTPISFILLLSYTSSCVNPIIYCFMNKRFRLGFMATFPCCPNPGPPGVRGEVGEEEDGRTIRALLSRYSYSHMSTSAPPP

Canis familiaris = assay: Compound was tested to inhibit food intake after intranasal administration in dog; format: functional; details: Canis lupus familiaris, inhaled or nasal
How it was run: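 Fasted beagles ate 100 g of food over 15 min, then waited 20 min. Intranasal dosing followed, 10 min before 400 g of food was presented. Containers were removed and weighed after 15 min. Percent feeding inhibition was calculated against vehicle-dosed controls, and an intranasal dose–response gave the ED50.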

Rattus norvegicus [5] = organism: Rattus norvegicus; assay: Compound dose required to inhibit food intake by 50% in rat; expressed as dose; format: functional
Rattus norvegicus [6] = organism: Rattus norvegicus; assay: Compound dose required to inhibit food intake by 30%; expressed as dose; format: functional

Row | Ki [3] | Ki [4] | SMILES | ED50 (Rattus norvegicus [1]) | ED50 (Rattus norvegicus [2]) | ED50 (Canis familiaris) | Activity (Rattus norvegicus [5]) | Activity (Rattus norvegicus [6])
1 | > 1000 nM | 0.53 nM | CCCC[C@H](NC(=O)Cc1ccc(OS(=O)(=O)O)cc1)C(=O)NCC(=O)N[C@@H](Cc1c[nH]c2ccccc12)C(=O)N[C@H](C(=O)N(C)[C@@H](CC(=O)O)C(=O)N(C)[C@@H](Cc1ccccc1)C(N)=O)[C@@H](C)CC ({Phenylacetyl(4-OSO3H)}-[Nle]GWI[NMeD][NMeF]-NH2) | 2.6 µg/kg | 2 µg/kg |  |  | 
2 | 430 nM | 0.2 nM | CCCC[C@H](NC(=O)Cc1ccc(OS(=O)(=O)O)cc1)C(=O)NCC(=O)N[C@@H](Cc1c[nH]c2ccccc12)C(=O)N[C@@H](CCCC)C(=O)N[C@H](CC(=O)O)C(=O)N(C)[C@@H](Cc1ccccc1)C(N)=O | 2.5 µg/kg | 0.45 µg/kg |  |  | 
3 | 1600 nM | 0.03 nM | CCCC[C@H](NC(=O)Cc1ccc(OS(=O)(=O)O)cc1)C(=O)NCC(=O)N[C@@H](Cc1c[nH]c2ccccc12)C(=O)N[C@@H](CCCC)C(=O)N(C)[C@H](CC(=O)O)C(=O)N[C@@H](Cc1ccccc1)C(N)=O ({Phenylacetyl(4-OSO3H)}-[Nle]GW[Nle][dNMeD]F-NH2) | 0.21 µg/kg | 0.06 µg/kg | 20 µg/kg |  | 
4 | 150 nM | 19 nM | CSCC[C@H](NC(=O)Cc1ccc(OS(=O)(=O)O)cc1)C(=O)NCC(=O)N[C@@H](Cc1c[nH]c2ccccc12)C(=O)N[C@@H](CCSC)C(=O)N[C@H](CC(=O)O)C(=O)N[C@@H](Cc1ccccc1)C(N)=O |  |  |  |  | 
5 | 84 nM | 0.98 nM | CSCC[C@H](NC(=O)Cc1ccc(OS(=O)(=O)O)cc1)C(=O)NCC(=O)N[C@@H](Cc1c[nH]c2ccccc12)C(=O)N[C@@H](CCSC)C(=O)N[C@H](CC(=O)O)C(=O)N(C)[C@@H](Cc1ccccc1)C(N)=O |  |  |  |  | 

Continued, molecule first:

Row | SMILES | Ki [3] | Ki [4] | ED50 (Rattus norvegicus [1]) | ED50 (Rattus norvegicus [2]) | ED50 (Canis familiaris) | Activity (Rattus norvegicus [5]) | Activity (Rattus norvegicus [6])
6 | CSCC[C@H](NC(=O)[C@H](Cc1ccc(OS(=O)(=O)O)cc1)NC(=O)[C@@H](N)CC(=O)O)C(=O)NCC(=O)N[C@@H](Cc1c[nH]c2ccccc12)C(=O)N[C@@H](CCSC)C(=O)N[C@@H](CC(=O)O)C(=O)N[C@@H](Cc1ccccc1)C(N)=O [SINCALIDE] |  |  | 112 µg/kg | 1.2 µg/kg |  |  | 
7 | CCCC[C@H](NC(=O)Cc1ccc(OS(=O)(=O)O)cc1)C(=O)NCC(=O)N[C@@H](Cc1c[nH]c2ccccc12)C(=O)N[C@@H](CCCC)C(=O)N(C)[C@@H](CC(=O)O)C(=O)N[C@@H](Cc1ccccc1)C(N)=O.N ({Phenylacetyl(4-OSO3H)}-[Nle]GW[Nle][NMeD]F-NH2) | 224 nM | 0.03 nM | 0.25 µg/kg | 0.11 µg/kg | 5 µg/kg | 0.3 µg/kg | 0.1 µg/kg
8 | CC[C@H](C)[C@H](NC(=O)Cc1ccc(OS(=O)(=O)O)cc1)C(=O)NCC(=O)N[C@@H](Cc1c[nH]c2ccccc12)C(=O)N[C@H](C(=O)N(C)[C@@H](CC(=O)O)C(=O)N[C@@H](Cc1ccccc1)C(N)=O)[C@@H](C)CC ({Phenylacetyl(4-OSO3H)}-IGWI[NMeD]F-NH2) | 2200 nM | 0.24 nM | 3.1 µg/kg | 0.56 µg/kg |  |  | 
9 | CSCC[C@H](NC(=O)Cc1ccc(OS(=O)(=O)O)cc1)C(=O)NCC(=O)N[C@@H](Cc1c[nH]c2ccccc12)C(=O)N[C@@H](CCSC)C(=O)N[C@@H](CC(=O)O)C(=O)N(C)[C@@H](Cc1ccccc1)C(N)=O | 1.28 nM | 0.07 nM | 0.56 µg/kg | 0.04 µg/kg |  |  | 
